# Assay outcomes as filed in PubChem BioAssay.
# HSF1 inh: HSF1 inhibition; NIH3T3-HGL HSE-luciferase, MG132-induced, luminescence 8 h; active compounds read low; 300,000 tested, 0.77% active; AID 2098; activity change, negative = inhibition, % at 7.5 µM (by protocol);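 active = more than half of replicate wells show activity change below -50%, luminescence cut by over half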;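 also: luciferase reports HSF-1 transcriptional activity via heat shock element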
# core dimer inh: HCV core protein dimerization inhibition; TR-FRET GST/Flag-core106 dimerization, 1536-well; inhibition, % at 5 µM; 300,000 tested, 0.33% active;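 active = inhibition above the mean of all tested compounds plus 3 SD, set per screening campaign, cut at about 45% in these data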
#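 Assay system – GST-tagged and Flag-tagged HCV core protein residues 1-106 · Quantity – core106 proteins, GST 13.5 nM and Flag 17 nM · Benchmarks – unlabelled core106 and no-GST-core106 wells · Read-out basis – percent inhibition of core106 dimerization signal · Detection – time-resolved FRET, ex 340 nm, em 617 and 671 nm · Schedule – 4 h at 22.5 °C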
# PHOSPHO1 inh: blocks human PHOSPHO1 phosphatase activity | recombinant PHOSPHO1, absorbance phosphatase assay | inhibition, % at 13.3 µM | 290,000 tested, 1.1% active; in the data active = inhibition above about 60%
# Target sequence (Q8TCT1 whole entry, looked up): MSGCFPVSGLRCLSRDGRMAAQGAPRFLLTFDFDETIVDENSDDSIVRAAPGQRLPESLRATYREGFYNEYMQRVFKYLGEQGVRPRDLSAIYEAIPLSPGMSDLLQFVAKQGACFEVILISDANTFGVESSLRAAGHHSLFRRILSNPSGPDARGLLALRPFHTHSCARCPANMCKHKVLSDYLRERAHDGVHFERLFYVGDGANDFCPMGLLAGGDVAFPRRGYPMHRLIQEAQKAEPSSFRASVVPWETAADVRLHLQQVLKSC
# AI-2 QS modul: modulators of Vibrio harveyi AI-2 quorum sensing system; 300,000 tested, 0.4% active; activity change, % at 7.5 µM; Vibrio harveyi JMH597 AI-2 luminescence/OD600 ratio, 9 h; active compounds read low; strain lacks LuxN and CqsS sensors; 0 = neutral-control median; in the data active = activity change below about -75%, passing the limit was not always enough;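 also: luminescence divided by OD600 gain over 9 h not by final OD600 alone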
# ALR H2O2 inh: blocks human ALR sulfhydryl oxidase activity; P55789; purified ALR, DTT oxidation, H2O2 HRP-luminol luminescence; inhibition, % (no concentration beside the values); 290,000 tested, 3.8% active; AID 485317;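 active = mean replicate inhibition above about 79%, with every replicate also reaching it, limit read from the data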
# Target sequence (P55789 whole entry, looked up): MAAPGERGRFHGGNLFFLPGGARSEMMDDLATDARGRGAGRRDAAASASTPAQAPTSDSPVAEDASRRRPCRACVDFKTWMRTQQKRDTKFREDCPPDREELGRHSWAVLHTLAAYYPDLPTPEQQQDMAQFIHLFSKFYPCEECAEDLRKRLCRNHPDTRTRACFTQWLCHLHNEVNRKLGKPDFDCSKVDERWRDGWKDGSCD
# HSF1 activator: increases HSF-1 driven luciferase reporter signal; NIH3T3-HGL HSF-1 luciferase reporter, MG132, 8 h; 100% = twice DMSO control signal; activation, % at 9 µM; 300,000 tested, 1.7% active; AID 504408;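 active = mean replicate activation of at least 50% with a set share of replicates each reaching 50%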
# Hits are given with their value; - = inactive; . = no result given. An excerpt weighted towards active compounds, which were near 6.8% of everything screened.
SMILES,HSF1 inh,core dimer inh,PHOSPHO1 inh,AI-2 QS modul,ALR H2O2 inh,HSF1 activator
CCCS(=O)(=O)c1nc(S(=O)(=O)c2ccc(C)cc2)c(N2CCC(C)CC2)s1,-,-,-,-,-,-
Cc1ccc(NC(=O)c2sc3ncn(CC(=O)N4CCOCC4)c(=O)c3c2C)c(Br)c1,-,-,-,-,-,78
O=C(CSc1nc2ccccc2nc1N1CCCCC1)N1CCN(c2ccccc2)CC1,-,-,-,-,-,-
CCOc1ccc(N(CC(=O)Nc2ccccc2C(=O)N2CCCC2)S(C)(=O)=O)cc1,-,-,-,-,-,-
Cn1cnc2cc(NCc3ccccc3Cl)ccc21,-,-,-,-,90,-
O=S(=O)(Nc1cccnc1)c1cccc(C(F)(F)F)c1,-,-,-,-,-,-
Cc1ccc(S(=O)(=O)N(C)C)cc1NC(=O)COC(=O)/C(=C/c1ccc(F)cc1)c1cccs1,-,-,-,-,-,-
O=c1ccc2c(-c3ccccc3)c3ccc(O)cc3oc-2c1,-,66,-,-,-,-
N#CCc1ccc(NC(=O)Nc2cccc3ccccc23)cc1,-78,-,.,-,-,-
CC(C)n1cc(CN2CCCC(CNS(=O)(=O)c3cccc4cccnc34)C2)cn1 (stereo not given),-66,-,-,-,-,-
Cc1cccc(CCN2C(N(C)C)=NC[C@@H]2C)c1,.,-,.,.,.,.
Cc1ccccc1NC(=O)c1ccc(-n2cncn2)nc1,-,-,-,-,-,-
COc1ccc(/C=C2/C(=O)ON=C2c2ccccc2)cc1OC,-,-,-,-,-,-
CCN1CCN(c2ccc(N3CCN(C(=O)c4ccc(Br)o4)CC3)nn2)CC1,-,-,.,-,.,-
O=[N+]([O-])c1cccnc1NCCc1c[nH]c2ccccc12,-,-,-,-,-,54
CCN(C=NC1=NN(c2cccc(C(F)(F)F)c2)CC1)CC,-,-,-,-,94,-
O=C(NC(=S)NCC1CCCO1)c1ccc(Cl)cc1 (stereo not given),-,-,-,-,-,-
CCCNc1nc2c(c(=O)n(C)c(=O)n2C)n1Cc1ccc(F)cc1,-,-,-,-,-,-
CC(C)(C)N1C(=O)c2ccc(C(=O)Nc3ccc(O)cc3)cc2C1=O,-,-,-,-,98,-
O=C(CSc1ncnc2ccccc12)c1cccs1,-,-,-,-,99,60
COc1cc(/C(C)=N/NC(=O)CSc2nc3ccccc3[nH]2)ccc1O,-,-,-,-,99,-
O=C(CNS(=O)(=O)c1ccccc1F)Nc1ccc(N2CCOCC2)cc1,-88,-,-,-,94,-
C[C@@H]1CN([C@H](C)CO)C(=O)c2cc(NS(=O)(=O)c3cn(C)cn3)ccc2O[C@@H]1CN(C)S(C)(=O)=O,.,.,.,.,-,.
COc1ccc(NCc2nnc(SCC(=O)Nc3ccccc3)n2C)cc1,-,-,-,-,94,-
C=CCc1c(C)nc(-c2ccccc2)nc1Nc1ccc(O)cc1,-,-,-,-,99,-
SMILES,HSF1 inh,core dimer inh,PHOSPHO1 inh,AI-2 QS modul,ALR H2O2 inh,HSF1 activator
OC(CN1CCOCC1)(c1ccccc1)c1ccccn1 (stereo not given),-,-,-,-,-,-
O=C(Nc1ccccc1)Nc1ccc2snnc2c1,-,-,-,-,-,-
CN(C)c1ccc(S(=O)(=O)N2CCC(Cc3ccccc3)CC2)cn1,.,.,.,.,-,.
CC(OC(=O)CCN=C1NS(=O)(=O)c2ccccc21)C(=O)Nc1ccc(S(N)(=O)=O)cc1 (stereo not given),.,.,.,.,-,.
Cc1ccc(-c2nnc(SCc3nc4ccccc4[nH]3)n2Cc2ccco2)cc1,-,-,94,-,-,-
Cc1cccc(C(=O)c2c(N)sc3c2CCC(C)C3)c1 (stereo not given),-,-,-,-,-,-
O=C(CCCl)Nc1nc2c(s1)CCc1ccccc1-2,-,-,-,-,-,175.1
CCCn1c(/N=C/c2ccccc2O)nc2ccccc21,-,-,-,-,-,-
Cc1ccc(NC(=O)COC(=O)c2ccc(NC(=O)CC#N)cc2)cc1S(=O)(=O)N1CCOCC1,.,.,.,.,98.8,.
COc1ccc(NC(=O)Nc2cccc3c2O[C@H](CN(C)C(=O)Nc2c(C)noc2C)[C@@H](C)CN([C@H](C)CO)C3=O)cc1,.,.,.,.,-,.
Cc1ccc(C(=O)NCC#N)cc1,-,-,-,-,.,-
Cc1ccc(-c2nc(CS(=O)(=O)CC(=O)NCCCN3CCN(C)CC3)c(C)o2)cc1,-,-,-,-,-,-
O=C(c1cccc(Cl)c1)C1CCCN(Cc2ccc(N3CCNC3=O)cc2)C1 (stereo not given),-,-,-,-,95.9,-
CC1(C)CC2CC(C)(CN2C(=O)COC(=O)c2ccc(NC(=O)CC#N)cc2)C1 (stereo not given),.,.,.,.,98,.
Cc1ccc(NC2c3ncccc3C(=O)N2C2CCCCC2)cc1 (stereo not given),-,-,-,-,96,67
Cc1ccc(-c2ccc(CCC(=O)O)n2-c2ccc(C(=O)O)cc2)cc1,-,.,-,-,97,-
Cn1c(SCC(=O)NCc2ccc(F)cc2)ncc(C(=O)Nc2ccccc2)c1=O,-,-,.,-,-,-
O=C(COC(=O)c1c[nH]c2ccccc12)Nc1cccc(F)c1,.,.,.,.,-,.
COc1ccc2nc(NC(=O)c3ccccc3[N+](=O)[O-])sc2c1,-,-,-,-,-,-
COc1ccc(-c2nn(-c3ccccc3)cc2C(=O)NC(=S)N2CCOCC2)cc1OC,.,.,.,.,-,.
Cc1cccc(NS(=O)(=O)c2ccc3c(c2)Cc2cc(S(=O)(=O)Nc4cccc(C)c4C)ccc2-3)c1C,.,-,-,.,-,.
COc1ccc(C2CC(=O)C3=C(C2)Nc2ncnn2C3c2ccccc2)cc1 (stereo not given),-,-,-,-,-,81
Cc1nonc1OCCNCCNc1ccc([N+](=O)[O-])cc1Cl,-,-,-,-,-,77
CCCCC(=O)Nc1nn(CC)c2nc3c(C)cccc3cc12,-,-,-,-,.,-
Cc1ccc(NC(=O)c2sc3ncn(CC(=O)N4CCN(c5ccccn5)CC4)c(=O)c3c2C)cc1F,-,-,-,-,-,-
SMILES,HSF1 inh,core dimer inh,PHOSPHO1 inh,AI-2 QS modul,ALR H2O2 inh,HSF1 activator
N#CCC(=O)Nc1ccc(C(=O)OCC(=O)N(Cc2ccccc2)C2CCS(=O)(=O)C2)cc1 (stereo not given),-,-,-,-,100,-
CCOc1ccc(NC(=O)COc2ccc(-n3cnnn3)cc2)cc1,.,.,.,.,-,.
Cc1ccc(Nc2ccc(N)cc2S(=O)(=O)O)cc1,-,-,-,-,100,-
C/C(CC(=O)NC1CCCCC1)=N\NC(=O)Cc1ccc(-c2ccccc2)cc1,-,-,-,-,-,-
Cn1c(N)c(C(=O)COC(=O)CNC(=O)c2ccccc2Cl)c(=O)n(C)c1=O,.,.,.,.,-,.
Nn1c(SCC(=O)Nc2nc3ccccc3s2)nncc1=O,-,-,-,-,98,-
c1csc(Cc2nn3c(-c4ccncc4)nnc3s2)c1,-,-,72,-,-,-
COc1ccc(/C=C(/CC(=O)Nc2ccccc2)c2nc3ccccc3s2)cc1,-,58,-,-,-,-
